The values that follow come from article PMC7215194 (Heliyon, 2020).

Data set [1] has as its system A431 cells. The data set can be described thus: Anchorage-independent growth assay in soft agar. The data set is classed as cell-based, human. The settings on record: 14 days, n = 4; for effect on size and number of colonies grown in soft agar: 20 μM W-7 or 25 μM W-12, 10% FBS, colonies >60 μm. The method, boiled down:
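A431 cells (10^5 per 60 mm dish) suspended in DMEM ± 10% (v/v) FBS with 10 mM NaOH-Hepes pH 7.5 in 0.3% agarose, layered over 0.5% agarose. Fed every 72–96 h with fresh medium ± 10 nM EGF, 20 μM W-7 or 25 μM W-12 in DMSO; vehicle 0.4% DMSO. Imaged at day 14 with a 4x objective; colonies ≥60 μm counted.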

The test system of data set [2] is A431 cells. Nature of the data set: Artificial wound healing assay. In kind it is cell-based, human. The settings on record: for effect of W-7/W-12 on cell migration in the absence of EGF: 20 μM, no EGF, time-lapse 48 h, n = 3.
Data set [3] relates to A431 cells. The data set can be described thus: Cell detachment assay. In kind it is cell-based, human. The settings on record: overnight with 20 μg/ml peptides or 20 μM W-7/W-12, then 1 mM EGTA, n = 3. The method, boiled down: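 A431 cells (DMEM, 2 mM L-glutamine, 10% FBS, 37 °C, 5% CO2) were seeded at 10^6 per 60 mm dish in 10% FBS. After 6 h, test peptides (20 μg/ml) or W-7/W-12 (20 μM) in DMSO were added in serum-deprived medium overnight, with 0.2–0.4% DMSO vehicle controls. Cells were then exposed to 1 mM EGTA, and detached cells in aliquots were counted in a Neubauer chamber over time. Values are mean ± SEM percent detached, n = 3.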

Data set [4] relates to A431 cells. The data set can be described thus: TAMRA-peptides internalization assay, confocal microscopy of living cells. The data set is classed as cell-based, human. In outline:
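A431 cells (2.5 × 10^5) were seeded in coverslip-bottom imaging dishes in DMEM with 10% FBS. After 6 h, serum-deprived medium with N-terminal 5(6)-TAMRA-labeled test peptides (20 μg/ml) was added for 5 min or overnight, with free TAMRA (1.7 μM) as control. Living cells were gently washed and imaged by confocal microscopy with a 63x objective, 561 nm laser and white light, taking z-planes every 0.8 μm.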

Another data set concerns hepatocarcinoma cells. The settings on record: EGF-dependent vs basal EGF-independent proliferation; cited from earlier work.

`NCCCCNS(=O)(=O)c1ccc2ccccc2c1` [W-12, N-(4-aminobutyl)-2-naphthalenesulfonamide]: the “effect on size and number of colonies grown in soft agar” value with A431 cells [1] is “very low effect”. The “effect of W-7/W-12 on cell migration in the absence of EGF” value in the data set on A431 cells [2] is listed as “increased the initial migration rate of the cells”. For the same compound, the “effect on cell detachment with EGTA” value in the data set on A431 cells [3] is given as “only partially”.
“5(6)-carboxytetramethylrhodamine [free TAMRA]”: in the data set on A431 cells [4], the “membrane blebbing (initiation of apoptosis) of treated cells” value is “not observed”.
For `NCCCCCCNS(=O)(=O)c1cccc2c(Cl)cccc12` [W-7, N-(6-aminohexyl)-5-chloro-1-naphthalenesulfonamide], the “effect on size and number of colonies grown in soft agar” value in the data set on A431 cells [1] is “strongly inhibits”. Moreover, in the data set on A431 cells [2], the “effect of W-7/W-12 on cell migration in the absence of EGF” value was “increased the initial migration rate of the cells, particularly with the high affinity inhibitor W-7”. Further, the “effect on cell detachment with EGTA” value in the data set on A431 cells [3] was “only partially”. Moreover, the “effect of W-7 on proliferation of hepatocarcinoma cells” value with hepatocarcinoma cells is on record as “inhibits EGF-dependent but not basal EGF-independent proliferation of hepatocarcinoma cells”.
Consider EGF: epidermal growth factor, for which the “effect of EGF on anchorage-independent growth in soft agar” value with A431 cells [1] (10 nM EGF) is “particularly decreasing the size of the colonies”. In addition, the “delayed action of EGF on the initiation of cell migration” value in the data set with A431 cells [2] (10 nM EGF, n = 9) worked out at 11.5 ± 1.4 h.
